hERG rescue: hERG rescue from dofetilide block, primary screen, cell-based, CHO-hERG, FluxOR thallium flux, dofetilide IC70; Voltage-gated inwardly rectifying potassium channel KCNH2 (Homo sapiens), Q12809; dofetilide IC70 present; 0.51% of 310,000 active; AID 1511, 2009; activation (rescue from dofetilide block), less the hit threshold, % at 10 µM;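 active means activation above the mean of controls blocked by dofetilide plus 5 SD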;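 further: thallium influx through hERG after potassium depolarization seen as dye fluorescence rise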
KCNQ1 act: potentiators or activators of KCNQ1 channel, primary screen, cell-based, thallium flux, high-throughput | 0.35% of 310,000 active | CHO-K1 KCNQ1, thallium flux FluxOR fluorescence; hits give high values | B-score at 10 µM | Potassium voltage-gated channel subfamily KQT member 1 (Homo sapiens), P51787;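 active means fluorescence ratio B-score, a plate-corrected score, at least three library SD, with initial intensity B-score within 5 SD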
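Assay system: CHO-K1 cells stably expressing KCNQ1. Medium: assay buffer for compound exposure, DMSO matched across wells. Timing: 37 °C overnight plating, 90-min dark dye load, 20-min compound pretreatment. Signal: kinetic FluxOR fluorescence, 10 s baseline plus 110 s post-stimulus.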
KCNK3 block: human KCNK3 channel inhibitors, primary screen, CHO cells, FluxOR thallium flux, B-score | Potassium channel subfamily K member 3 (Homo sapiens), O14649 | FluxOR fluorescence; hits give low values | B-score at 10 µM | 0.84% of 340,000 active;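 active means B-score under library mean minus 4 SD, starting fluorescence ratio at most library mean plus 5 SD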;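 further: more negative B-score means stronger inhibition of thallium flux through KCNK3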
Target sequence (O14649 whole entry, looked up): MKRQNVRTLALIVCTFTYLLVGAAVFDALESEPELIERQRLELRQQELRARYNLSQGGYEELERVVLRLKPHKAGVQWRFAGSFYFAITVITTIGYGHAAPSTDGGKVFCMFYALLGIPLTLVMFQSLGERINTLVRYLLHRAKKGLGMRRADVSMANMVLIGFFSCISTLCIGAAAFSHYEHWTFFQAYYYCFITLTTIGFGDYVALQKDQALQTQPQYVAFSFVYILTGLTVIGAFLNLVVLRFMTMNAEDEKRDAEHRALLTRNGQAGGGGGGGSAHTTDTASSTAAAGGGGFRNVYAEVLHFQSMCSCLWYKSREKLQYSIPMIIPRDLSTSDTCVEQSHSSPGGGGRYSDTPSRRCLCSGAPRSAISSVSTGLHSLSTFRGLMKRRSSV
KCNK9 block: KCNK9 potassium channel inhibitors, primary screen, HEK293 cells, thallium flux | Potassium channel subfamily K member 9 (Homo sapiens), Q9NPC2 | FluxOR thallium flux fluorescence; hits give low values | B-score at 10 µM | 1.2% of 310,000 active | AID 488922, 2010;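 active means ratio B-score over 3 SD below the library mean, with starting fluorescence within 5 SD of its mean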;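 further: negative B-score means less thallium flux so channel inhibition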
KCC2 mod: KCC2 cotransporter modulators, thallium flux, primary screen, cell-based, HEK293 KCC2, FluoZin-2 fluorescence, MLSMR; KCC2 cells, thallium flux FluoZin-2 fluorescence; 2.2% of 190,000 active; B-score of Tl+ flux slope (higher = more flux/activation; lower = inhibition) at 10 µM; Solute carrier family 12 member 5 (Homo sapiens), Q9H2X9;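 active means thallium flux slope and its plate-corrected score both differing from the plate sample mean at a set confidence after two filtering rounds, in either direction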;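 further: slope of fluorescence scaled to starting intensity during 10 to 20 s after thallium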
KCNQ1 inh: inhibitors of human KCNQ1 channel, primary screen, cell-based, thallium flux, high-throughput. B-score at 10 µM. Potassium voltage-gated channel subfamily KQT member 1 (Homo sapiens), P51787. CHO-K1 KCNQ1, FluxOR thallium flux fluorescence; hits give high values. 1.3% of 310,000 active;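 active means compounds whose thallium flux B-score, printed positive for inhibition, exceeds three library SD while starting fluorescence stays within three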;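 further: channel opened by potassium depolarization with thallium stimulus after 20 min compound exposure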
KCNQ1 block val: KCNQ1 potassium channel inhibitors, confirmation, cell-based, Tl flux, duplicate | inhibition, % at 10 µM | shares compounds with KCNQ1 inh | AID 588353, 2011 | 93% of 1,600 active | KCNQ1 cell line, FluxOR thallium flux fluorescence;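 active means primary screen active, with duplicate mean exceeding buffer control mean plus 3 SD of buffer wells, cut at about 28% in these data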;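 further: 0% = buffer control ratio and 100% = XE991 inhibitor control ratio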
CHO Tl flux: thallium flux effects in parental CHO cells, counter-screen for KCNQ1 inhibitor project, cell-based, Tl flux | 21% of 1,600 active | fluorescence ratio (Tl flux) at 10 µM | shares compounds with KCNQ1 inh | parental CHO-K1, FluxOR thallium flux fluorescence ratio; hits give low values; zero means no signal rise above baseline | AID 588366, 2011;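 active means mean of duplicate thallium-flux fluorescence ratios in parental host cells more than 5 SD below the buffer control mean, cut at about 0.38 in these data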;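 further: ratio is peak minus minimum fluorescence divided by baseline fluorescence; actives read low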
KCNQ1 ephys val: KCNQ1 channel inhibitors, confirmation, orthogonal assay, cell-based, automated electrophysiology; shares compounds with KCNQ1 inh; KCNQ1-CHO cells, automated patch clamp current; calls only at 10 µM; 20% of 490 active; AID 624120, 2012;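 active means KCNQ1 current drop exceeding 3 SD of negative control wells, seen in both duplicate runs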;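 further: steady state current during a 2 s step from -80 to +40 mV; negative values mean current inhibition and positive values mean potentiation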
KCNQ2 spec: KCNQ2 channel inhibition, selectivity assay for KCNQ1 inhibitor project, cell-based; inhibition, % at 10 µM; AID 651746, 2012; shares compounds with KCNQ1 inh; 71% of 1,600 active; KCNQ2 cells, FluxOR thallium flux fluorescence;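 active means mean percent inhibition of the KCNQ2 thallium signal more than 5 SD above the buffer-only control wells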;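 further: KCNQ2 expressed in CHO cells; 0% = buffer control wells and 100% = XE-991 inhibitor control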
KCNQ1-KCNE1 inh: KCNQ1/KCNE1 channel inhibition, selectivity assay for KCNQ1 inhibitor project, CHO-K1 cells, thallium flux, FluxOR | shares compounds with KCNQ1 inh | FluxOR thallium flux fluorescence | 77% of 1,600 active | AID 652147, 2013 | inhibition, % at 10 µM;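 active means mean percent inhibition of duplicate wells above the buffer-only control mean plus 3 SD of those controls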;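 further: 0% = buffer only wells and 100% = XE-991 inhibitor control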
Active calls of the source: *; i = inactive; nt = not tested or not shown; + = active, no number. Hits are enriched below; roughly 4.1% of the tested compounds scored in any of these assays.

SMILES	hERG rescue	KCNQ1 act	KCNK3 block	KCNK9 block	KCC2 mod	KCNQ1 inh	KCNQ1 block val	CHO Tl flux	KCNQ2 spec	KCNQ1-KCNE1 inh	others
CC(=O)c1c(N2CCOCC2)nc2ccc(Br)cc2c1-c1ccccc1	-15.0	i	i	i	-0.41	10*	99.5*	0.424	118.7%*	101.0%*	KCNQ1 ephys val=i
CC1CCN(c2nnc(-c3ccccc3)c3ccccc23)CC1	-12.8	i	i	i	-0.579	6*	92.5*	0.414	90.3%*	143.0%*	KCNQ1 ephys val=i
O=C(NC(=S)Nc1ccccc1N1CCN(C(=O)c2ccccc2)CC1)c1ccccc1F	-13.6	i	i	i	nt	10*	84.0*	0.382	110.3%*	111.5%*
CCC1CCCCN1C(=O)CCCOc1ccccc1 (stereo not given)	-10.3	i	i	i	nt	i	nt	nt	nt	nt
Cc1ccc(S(=O)(=O)N2CCOCC2)cc1NC(=O)CSc1nnc2cc(C)c3ccccc3n12	-14.3	i	i	i	-3.64	i	nt	nt	nt	nt
S=C(NCCN(C1CCCCC1)C1CCCC1)Nc1cccc(Cl)c1	-13.4	i	i	i	nt	6*	80.0*	0.429	92.0%*	i
[O-][n+]1nc2ccccc2c2ccccc21	nt	nt	i	nt	nt	nt	nt	nt	nt	nt
O=C(Nc1ccccc1)N1N=CCC1c1ccccc1 (stereo not given)	-5.7	i	i	i	0.455	i	nt	nt	nt	nt
COC(=O)C(Cc1ccccc1)NC(=O)CNS(=O)(=O)c1ccc(Br)cc1 (stereo not given)	-5.7	i	i	i	-0.715	i	nt	nt	nt	nt
COc1ccc(Cl)cc1NC(=O)C(OC)c1ccccc1 (stereo not given)	-13.0	i	i	i	-1.34	i	nt	nt	nt	nt
CSc1nc2ccc(NS(=O)(=O)c3ccccc3F)cc2s1	-9.0	i	i	i	-0.0642	i	nt	nt	nt	nt
Oc1ccc(Cl)cc1CNCc1ccc(Cl)cc1	nt	nt	i	nt	nt	nt	nt	nt	nt	nt
CC1Sc2ccc(S(=O)(=O)N3CCC(C(=O)Nc4ccc(Cl)cc4)CC3)cc2NC1=O (stereo not given)	-20.9	i	i	i	nt	11*	144.5*	0.378*	104.0%*	167.5%*
COc1ccccc1N1CCN(C2CCCCC2NS(=O)(=O)c2ccc(Cl)cc2)CC1 (stereo not given)	-12.3	i	i	i	nt	i	nt	nt	nt	nt
Fc1ccc(CCNC(=S)Nc2ccc(F)c(Cl)c2)cc1	-24.9	i	i	i	-2.79	9*	48.5*	0.582	i	i
Cc1ccc(C)c(NC(=O)c2cc(-c3cccnc3)nc3ccccc23)c1	-4.9	i	i	i	0.772	7*	61.5*	0.467	97.0%*	43.5%*
Fc1cccc(Cl)c1CNc1ccc(N2CCCC2)cc1	-17.9	i	i	i	-1.24	6*	0.0	0.444	72.3%*	40.5%*
C[C@H](CO)N1C[C@H](C)[C@@H](CN(C)S(=O)(=O)c2ccc(F)cc2)Oc2ccc(NS(=O)(=O)c3ccccc3)cc2C1=O	nt	nt	i	nt	nt	nt	nt	nt	nt	nt
COc1ccc(S(=O)(=O)N(C)C)cc1NCC(=O)Nc1ccc(F)cc1F	-5.8	i	i	i	0.24	i	nt	nt	nt	nt
CN(C)CCNC(=O)c1ccc(Sc2ccc(Br)cc2)c([N+](=O)[O-])c1	-20.0	i	i	i	-0.0433	15*	0.0	0.495	i	i
Cc1oc(-c2ccccc2Cl)nc1CS(=O)(=O)CC(=O)N1CCOCC1	-8.1	i	i	i	nt	i	nt	nt	nt	nt
CN(CC(=O)Nc1ccc(Cl)c(C(F)(F)F)c1)C(=O)c1cccc2cccnc12	nt	nt	i	nt	nt	nt	nt	nt	nt	nt
CCc1c(O)nc(SCC(=O)Nc2nc3ccccc3s2)n(C2CCCCC2)c1=O	-7.5	i	i	i	-3.25	7*	0.0	0.589	i	i
Cc1cccc(NC(=O)CNC(=O)COC(=O)C2CC2C)c1C (stereo not given)	nt	nt	i	nt	nt	nt	nt	nt	nt	nt
CCOc1ccc(-n2c(=S)sc3c(=O)[nH]c(SCC(=O)C(C)(C)C)nc32)cc1	-6.4	i	i	i	-2.15	6*	91.5*	0.466	i	59.5%*	KCNQ1 ephys val=+
COc1ccc(S(=O)(=O)Nc2ccc3c(c2)C(=O)N([C@H](C)CO)C[C@H](C)[C@@H](CN(C)S(=O)(=O)c2c(C)noc2C)O3)cc1	nt	nt	i	nt	nt	nt	nt	nt	nt	nt
CC(C)(C)c1csc(NC(=O)c2ccccc2O)n1	-11.7	i	i	i	nt	9*	65.0*	0.547	i	i
CC(C)NC(=O)c1onc(CSc2ccc(C(C)C)cc2)c1C(=O)O	-17.1	i	i	i	-2.39	10*	88.5*	0.467	72.7%*	41.5%*
COCCNC(=S)N(C)C1(c2ccccc2Cl)CCCCC1=O (stereo not given)	-18.6	i	i	i	1.34	i	nt	nt	nt	nt
